Data on 16 compounds can be found in PubChem BioAssay.

Assay [1] can be described thus: RPL19A-GFP modulators, yeast TOR pathway, confirmation, cell-based, S. cerevisiae, flow cytometry, cherry picks, mother/daughter gates (AID 2270;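 active means GFP response below 50% of the DMSO control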). The settings on record: S. cerevisiae RPL19A-GFP strain, 3 h, at 10 µM, stronger effect = lower value, 100 = same GFP as DMSO wells.
A short description of assay [2]: LAP4-GFP expression modulators in yeast, confirmation, cell-based, cherry picks, flow cytometry, mother/daughter gates (AID 2271;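 active means GFP response above 150% of the DMSO control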;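 further: ratio of sample to DMSO plate mean so 100% equals DMSO level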). The settings on record: S. cerevisiae LAP4-GFP strain, 3 h, at 10 µM, stronger effect = higher value, 100 means same as DMSO control. Summed up:
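Measured by: GFP by flow cytometry. Test system: GFP-fusion yeast strain. Input: yeast cells seeded at OD600 of 0.2. Timing: 30 °C, 3 h compound incubation, rotating. Buffer or medium: synthetic complete medium for yeast. Benchmarks: DMSO-only negative wells, rapamycin 400 ng/mL positive wells. Compound: 10 µM single dose.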
(Flow cytometry measures light scatter and fluorescence of single cells or particles in a stream.)

Assay [3] in a line: modulators of MEP2-GFP levels in yeast, confirmation, S. cerevisiae, flow cytometry GFP, cherry picks (AID 2272;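 active means GFP response above 150% of the DMSO control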;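 further: ratio of well signal to plate DMSO mean so 100% equals DMSO level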). The settings on record: S. cerevisiae MEP2-GFP strain, 3 h, at 10 µM, stronger effect = higher value.
The nature of assay [4]: AGP1-GFP expression modulators, hit retest, confirmation, cell-based, flow cytometry, S. cerevisiae, cherry picks (AID 2273).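 Further: median GFP channel fluorescence over the whole cell population gate.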 Conditions: S. cerevisiae AGP1-GFP strain, 3 h, at 10 µM.
A short description of assay [5]: modulators of CIT2-GFP expression in yeast, confirmation, S. cerevisiae, GFP fusion, cherry picks, mother/daughter gates (AID 2274). Conditions: S. cerevisiae CIT2-GFP strain, flow cytometry, 3 h, at 10 µM, stronger effect = higher value.
The mark [6] stands for this setting: measured here: daughter cell gate.
Where [7] appears, read: measured here: mother cell gate.
[8] abbreviates: measured here: daughter cell gate response.
Setting [9] is: measured here: mother cell gate response.

Each structure is given as a SMILES string. The source made the active and inactive calls.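 How the source made its calls, unless noted: active means GFP response above 150% of the DMSO level; inconclusive means fewer than 70 events counted for a yeast strain; inactive means the rest.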

For `CN1C(=O)c2cccc3c(Cl)ccc(c23)C1=O`, the GFP response vs DMSO was 97.8% (inactive) in assay [1], 95.7% in assay [1] (setting [6]), 98% in assay [1] (setting [7]) and 105% (inactive) in assay [3]. For the same compound, the results for the GFP response relative to DMSO in assay [2], in assay [2] (setting [8]) and in assay [2] (setting [9]) were 107% (inactive), 107% and 107%, respectively. In addition, the GFP response, % of DMSO in assay [4] was 92.4% (inactive); in assay [5], 97.3% (inactive); in assay [5] (setting [6]), 95.6%; in assay [5] (setting [7]), 98.1%.

`COc1ccc(-c2csc(N(CC(C)C)C(=O)c3ccco3)n2)cc1`: the GFP response vs DMSO in assay [1] is 98.2% (inactive); in assay [1] (setting [6]), 100%; in assay [1] (setting [7]), 97.7%; in assay [3], 101% (inactive). Further, the values for the GFP response relative to DMSO in assay [2], in assay [2] (setting [8]) and in assay [2] (setting [9]) were 101% (inactive), 101% and 100%, respectively. In addition, the GFP response, % of DMSO in assay [4] is 100% (inactive); in assay [5], 98.6% (inactive); in assay [5] (setting [6]), 101%; in assay [5] (setting [7]) it was 97.1%.

In the case of `O=C(N/N=C\c1ccc(F)cc1)c1cc(OCC(F)(F)F)ccc1OCC(F)(F)F`, the GFP response vs DMSO in assay [1] is 99.1% (inactive); in assay [1] (setting [6]), 99.3%; in assay [1] (setting [7]), 99.2%; in assay [3] it was 102% (inactive). Further, the GFP response relative to DMSO was 100% (inactive) in assay [2], 95% in assay [2] (setting [8]) and 99.5% in assay [2] (setting [9]). Further, the GFP response, % of DMSO in assay [4] is 105% (inactive); in assay [5], 105% (inactive); in assay [5] (setting [6]), 106%; in assay [5] (setting [7]), 103%.

Regarding `O=C1CCN(S(=O)(=O)c2ccccc2)C2CCCCC12` (stereo unspecified), the GFP response vs DMSO in assay [1] was 98% (inactive); in assay [1] (setting [6]), 97.8%; in assay [1] (setting [7]) it was 98.1%; in assay [3], 106% (inactive). The GFP response relative to DMSO in assay [2] is 102% (inactive); in assay [2] (setting [8]), 102%; in assay [2] (setting [9]), 100%. Further, the GFP response, % of DMSO in assay [4] is 100% (inactive); in assay [5], 108% (inactive); in assay [5] (setting [6]), 104%; in assay [5] (setting [7]), 101%.

`CN1CC(=O)NC1=NC(=O)C12CC3CC(CC(C3)C1)C2`: the GFP response vs DMSO in assay [1] was 95% (inactive); in assay [1] (setting [6]), 93.9%; in assay [1] (setting [7]), 96%; in assay [3] it was 97.5% (inactive). For the same compound, the GFP response relative to DMSO in assay [2] was 102% (inactive); in assay [2] (setting [8]), 97.9%; in assay [2] (setting [9]), 103%. In addition, the GFP response, % of DMSO in assay [4] was 92.3% (inactive); in assay [5], 93.5% (inactive); in assay [5] (setting [6]), 94.6%; in assay [5] (setting [7]) it was 92.1%.

Regarding `CS(=O)(=O)N1N=C(c2ccc3nccnc3c2)CC1c1ccccc1` (stereo unspecified), the GFP response vs DMSO in assay [1] is 99.8% (inactive); in assay [1] (setting [6]), 102%; in assay [1] (setting [7]) it was 98.2%; in assay [3] it was 101% (inactive). The GFP response relative to DMSO was 100% (inactive) in assay [2], 102% in assay [2] (setting [8]) and 99.5% in assay [2] (setting [9]). Further, the GFP response, % of DMSO in assay [4] was 98.4% (inactive); in assay [5], 103% (inactive); in assay [5] (setting [6]), 103%; in assay [5] (setting [7]), 102%.

Consider `N#Cc1nccnc1S(=O)(=O)c1cccs1`, for which the GFP response vs DMSO is 96.2% (inactive) in assay [1], 99.5% in assay [1] (setting [6]), 94.6% in assay [1] (setting [7]) and 106% (inactive) in assay [3]. In addition, the GFP response relative to DMSO in assay [2] was 166% (active); in assay [2] (setting [8]), 149%; in assay [2] (setting [9]), 162%. Moreover, the GFP response, % of DMSO was 96.1% (inactive) in assay [4], 103% (inactive) in assay [5], 103% in assay [5] (setting [6]) and 98.2% in assay [5] (setting [7]).

Turning to `O=c1c2ccccc2nc(-c2ccccc2)n1CCN1CCOCC1`, the GFP response vs DMSO in assay [1] was 101% (inactive); in assay [1] (setting [6]), 102%; in assay [1] (setting [7]), 101%; in assay [3] it was 101% (inactive). Besides, the GFP response relative to DMSO in assay [2] is 97% (inactive); in assay [2] (setting [8]), 97.5%; in assay [2] (setting [9]), 98.4%. Further, the GFP response, % of DMSO is 106% (inactive) in assay [4], 98.8% (inactive) in assay [5], 95.6% in assay [5] (setting [6]) and 96.8% in assay [5] (setting [7]).

With `Cc1ccc(C2=NOC(=O)/C2=C\c2ccc(C)o2)cc1`, the GFP response vs DMSO in assay [1] is 101% (inactive); in assay [1] (setting [6]), 89.7%; in assay [1] (setting [7]), 90.8%; in assay [3], 110% (inactive). The figures for the GFP response relative to DMSO in assay [2], in assay [2] (setting [8]) and in assay [2] (setting [9]) were 230% (active), 134% and 224%, respectively. In addition, the GFP response, % of DMSO in assay [4] is 97% (inactive); in assay [5], 87.2% (inactive); in assay [5] (setting [6]) it was 87.3%; in assay [5] (setting [7]), 72.8%.

As for `Nc1nc(SCC(=O)Nc2cc(C(F)(F)F)ccc2N2CCOCC2)n[nH]1`, the GFP response vs DMSO in assay [1] is 99% (inactive); in assay [1] (setting [6]) it was 99.9%; in assay [1] (setting [7]), 97.9%; in assay [3] it was 105% (inactive). The GFP response relative to DMSO in assay [2] was 101% (inactive); in assay [2] (setting [8]) it was 101%; in assay [2] (setting [9]), 98.3%. For the same compound, the GFP response, % of DMSO was 101% (inactive) in assay [4], 99.7% (inactive) in assay [5], 99.1% in assay [5] (setting [6]) and 98.5% in assay [5] (setting [7]).

On to `CCOc1ccc(N2C(=O)CC(Sc3ncccn3)C2=O)cc1` (stereo unspecified), for which the GFP response vs DMSO in assay [1] was 98.2% (inactive); in assay [1] (setting [6]), 98.4%; in assay [1] (setting [7]), 99.2%; in assay [3], 100% (inactive). For the same compound, the GFP response relative to DMSO in assay [2] is 97.9% (inactive); in assay [2] (setting [8]), 97.6%; in assay [2] (setting [9]), 98.3%. Moreover, the GFP response, % of DMSO in assay [4] was 101% (inactive); in assay [5], 104% (inactive); in assay [5] (setting [6]) it was 105%; in assay [5] (setting [7]) it was 104%.

Consider `N#C/C(=C\c1cccc(Oc2ccccc2)c1)C(=O)N1CCOCC1`, for which the GFP response vs DMSO in assay [1] was 97.8% (inactive); in assay [1] (setting [6]), 97.8%; in assay [1] (setting [7]), 95.1%; in assay [3] it was 98.8% (inactive). In addition, the figures for the GFP response relative to DMSO in assay [2], in assay [2] (setting [8]) and in assay [2] (setting [9]) were 137% (inactive), 128% and 141%, respectively. Further, the GFP response, % of DMSO in assay [4] was 104% (inactive); in assay [5] it was 90.9% (inactive); in assay [5] (setting [6]) it was 90.5%; in assay [5] (setting [7]), 87.8%.

For the compound `CC1(C(=O)OCc2cc(=O)n3cc(Br)ccc3n2)CC1(Cl)Cl` (stereo unspecified), the GFP response vs DMSO in assay [1] is 92.5% (inactive); in assay [1] (setting [6]), 89.9%; in assay [1] (setting [7]), 93.8%; in assay [3], 94.4% (inactive). Further, the GFP response relative to DMSO in assay [2] is 133% (inactive); in assay [2] (setting [8]), 123%; in assay [2] (setting [9]), 139%. Besides, the GFP response, % of DMSO in assay [4] was 103% (inactive); in assay [5] it was 88.5% (inactive); in assay [5] (setting [6]), 87.3%; in assay [5] (setting [7]) it was 88.8%.

For the compound `N#Cc1ccccc1Cn1cc(/C=C/[N+](=O)[O-])c2ccccc21`, the GFP response vs DMSO is 96.3% (inactive) in assay [1], 98.3% in assay [1] (setting [6]), 95.1% in assay [1] (setting [7]) and 98.8% (inactive) in assay [3]. Further, the GFP response relative to DMSO in assay [2] is 132% (inactive); in assay [2] (setting [8]), 129%; in assay [2] (setting [9]), 134%. The GFP response, % of DMSO in assay [4] was 104% (inactive); in assay [5], 97.2% (inactive); in assay [5] (setting [6]), 100%; in assay [5] (setting [7]) it was 91.8%.

Take `COc1cc(/C=C2/C(=O)ON=C2c2ccccc2)ccc1O`: the GFP response vs DMSO was 105% (inactive) in assay [1], 108% in assay [1] (setting [6]), 100% in assay [1] (setting [7]) and 121% (inactive) in assay [3]. For the same compound, the GFP response relative to DMSO in assay [2] was 105% (inactive); in assay [2] (setting [8]) it was 108%; in assay [2] (setting [9]) it was 102%. Besides, the GFP response, % of DMSO in assay [4] was 107% (inactive); in assay [5], 125% (inactive); in assay [5] (setting [6]), 132%; in assay [5] (setting [7]) it was 112%.

In the case of `Cc1nn(Cc2ccc(Cl)cc2)c(=O)n1N(C)c1ncc(C(F)(F)F)cc1Cl`, the GFP response vs DMSO was 96% (inactive) in assay [1], 98.1% in assay [1] (setting [6]), 97.2% in assay [1] (setting [7]) and 96.2% (inactive) in assay [3]. Also, the GFP response relative to DMSO in assay [2] was 96.7% (inactive); in assay [2] (setting [8]), 97.6%; in assay [2] (setting [9]) it was 95.1%. In addition, the GFP response, % of DMSO in assay [4] is 95.4% (inactive); in assay [5], 99.7% (inactive); in assay [5] (setting [6]), 101%; in assay [5] (setting [7]), 98.5%.
